# M4 ag: human M4 muscarinic receptor agonists, primary screen, CHO-K1 cells, Fluo-8 calcium fluorescence | activation, % at 3 µM | AID 624127, 2012 | actives 0.14% (n = 360,000) | CHO-K1 hM4/Gqi5; vehicle 0%, full acetylcholine response 100%;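 active = activation above the run mean over all test wells plus 3 SD, cut at about 32% in these data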;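 note: peak over basal fluorescence ratio per well then scaled between controls; 0% = DMSO wells and 100% = acetylcholine at EC100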
# M4 antag: human M4 muscarinic receptor antagonists, primary screen, CHO cells, Fluo-8 calcium fluorescence | actives 0.73% (n = 360,000) | AID 624125, 2012 | CHO-hM4 cells, ACh EC80 | inhibition, % at 3 µM | Muscarinic acetylcholine receptor M4 (Homo sapiens), P08173;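 active = inhibition above its plate's cutoff, the mean inhibition of sample wells plus 3 SD, cut at about 27% in these data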;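 note: 0% = acetylcholine EC80 with DMSO and 100% = DMSO without agonist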
# M4 PAM: human M4 muscarinic receptor positive allosteric modulators, primary screen, CHO-K1 cells, Fluo-8 calcium fluorescence; Muscarinic acetylcholine receptor M4 (Homo sapiens), P08173; CHO-K1 hM4/Gqi5, ACh EC20; 0% = ACh EC20, 100% = maximal ACh; activation, % at 3 µM; actives 0.4% (n = 360,000);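 active = activation above its plate's cutoff, the mean activation of sample wells plus 3 SD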
# M5 ag: human M5 muscarinic receptor agonists, primary screen, CHO-K1 cells, Fluo-8 calcium fluorescence | CHO-K1 hM5 cells; 0% DMSO wells, 100% maximal acetylcholine response | actives 0.19% (n = 360,000) | activation, % at 3 µM;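 active = activation above the run's mean over test compounds plus 3 SD, cut at about 23% in these data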;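 note: signal is peak over basal fluorescence ratio across the kinetic read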
# Target sequence (P08912 whole entry, looked up): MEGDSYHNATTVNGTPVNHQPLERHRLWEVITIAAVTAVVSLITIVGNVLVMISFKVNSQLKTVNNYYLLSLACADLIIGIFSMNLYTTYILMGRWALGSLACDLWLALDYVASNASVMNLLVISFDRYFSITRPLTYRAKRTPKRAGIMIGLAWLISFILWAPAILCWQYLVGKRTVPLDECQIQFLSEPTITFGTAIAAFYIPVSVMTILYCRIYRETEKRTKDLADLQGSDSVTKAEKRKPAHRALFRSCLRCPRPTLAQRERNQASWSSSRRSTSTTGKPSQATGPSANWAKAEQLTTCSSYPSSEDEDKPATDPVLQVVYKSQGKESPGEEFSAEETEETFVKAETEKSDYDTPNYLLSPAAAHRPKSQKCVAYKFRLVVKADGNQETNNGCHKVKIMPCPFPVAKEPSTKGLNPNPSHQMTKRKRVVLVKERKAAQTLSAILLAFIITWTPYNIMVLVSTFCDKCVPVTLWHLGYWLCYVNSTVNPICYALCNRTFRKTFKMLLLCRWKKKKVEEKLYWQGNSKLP
# CHRM5 PAM: human M5 muscarinic receptor positive allosteric modulators, primary screen, CHO-K1 cells, Fluo-8 calcium fluorescence; AID 624038, 2012; CHO-K1 hM5, ACh EC20 PAM; 0% = ACh EC20, 100% = ACh EC100; activation, % at 3 µM; Muscarinic acetylcholine receptor M5 (Homo sapiens), P08912; actives 0.3% (n = 360,000);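 active = activation above the run cutoff, the mean activation of all test compounds plus 3 SD, cut at about 18% in these data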
#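 Probe or stimulus: acetylcholine, EC20 level; Assay system: human M5 receptor in CHO-K1 cells; Schedule: compound preincubation 140 s before EC20 acetylcholine addition; Technique: intracellular calcium via Fluo-8 fluorescence; Dosing: single-point, 3 µM nominal; Read-out basis: percent activation from peak-over-basal fluorescence ratio, scaled EC20-to-EC100 acetylcholine; Repeats: one well per compound, no replicates.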
# M5 antag: human M5 muscarinic receptor antagonists, primary screen, CHO cells, Fluo-8 calcium fluorescence | CHO-hM5 cells, ACh EC80 | inhibition, % at 3 µM | actives 0.59% (n = 360,000) | AID 624040, 2012;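 active = inhibition above a per-plate cutoff, the mean of that plate's test compounds plus 3 SD, cut at about 27% in these data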;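 note: 0% = acetylcholine EC80 with DMSO and 100% = DMSO without agonist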
# * = called active by the depositor. An excerpt weighted towards active compounds, which were near 1.8% of everything screened.
SMILES,M4 ag,M4 antag,M4 PAM,M5 ag,CHRM5 PAM,M5 antag
Cc1cc(C(=O)N2CCC(C)CC2)on1,1,9,24,1,18*,6
CC1CCc2c(sc(/N=C/N(C)C)c2C#N)C1 (stereo not given),0,-3,3,-6,20*,-10
CCN1CCN(CC(=O)Nc2ccc(C(C)=O)cc2)CC1,0,-6,5,-3,1,-1
COCCCNC(=O)N1c2ccccc2Sc2ccccc21,0,-2,1,-14,11,-1
COc1ccc(NC(=O)c2sc3nc(C)cc(C)c3c2N)cc1,1,-5,4,0,5,2
Cn1nccc1C(=O)Nc1cccc(S(=O)(=O)N2CCOCC2)c1,1,8,22*,-1,2,-2
Cc1cccc(N2C(=O)c3cccc4c(N)ccc(c34)C2=O)c1,104*,29*,-18,380*,-31,51*
COCCNC(=O)C1(C)CCCN(C(=O)Cc2ccc3ccccc3c2)C1 (stereo not given),2,-16,17*,1,3,-10
CC(C)N(CC#CCC(O)(c1ccccc1)c1ccccc1)C(C)C,2,22,-27,-7,-18,9
Cn1cnc(S(=O)(=O)Nc2ccc(Cl)c(C(F)(F)F)c2)c1,1,6,15*,-5,11,-16
Cc1ccc(NC(=O)[C@@H]2O[C@H](CO)[C@H](O)[C@H](O)[C@H]2O)cc1C(F)(F)F,0,3,5,0,-2,-3
Cc1ccc(S(=O)(=O)Nc2cccc(/C=C/C(=O)O)c2)cc1,1,0,8,-3,46*,-1
CC(=O)c1c(N2CCN(c3ccccc3)CC2)nc(=S)n(-c2ccccc2)c1C,1,1,-9,-7,4,-4
CC(CN1CCCCC1)OC(=O)C(C)(c1ccccc1)c1ccccc1 (stereo not given),-1,20,-18,-12,-54,40*
O=C(O)CCCn1ccc2cc(S(=O)(=O)N3CCCC3)ccc21,4,-1,7,-6,-4,11
CNC(=O)Cn1nc(-c2ccc(C)cc2)c2ccccc2c1=O,0,5,0,1,1,8
CC(=O)c1sc(NC(=O)C2(F)C(F)(F)C(F)(F)C(F)(F)C(F)(F)C2(F)F)nc1C,14,12,-14,8,-11,29*
O=C(COc1cc(F)ccc1[N+](=O)[O-])Nc1ccc(N2CCCCC2)cc1,1,-3,-1,-3,2,-1
Cc1ccc(NC(=S)NC2CCSc3ccccc32)cc1C (stereo not given),6,52*,-18,-5,-19,28*
COC(=O)c1c(C)[nH]c(C(=O)CN2C(=O)C3CC=CCC3C2=O)c1C (stereo not given),3,0,26*,4,3,3
COc1ccc(C(=O)NC(=S)Nc2ccc(N3CCN(C(C)=O)CC3)cc2)cc1[N+](=O)[O-],3,8,12,2,-5,7
CCN(CC)S(=O)(=O)c1ccc(C)c(NC(=O)CNc2cccc(S(=O)(=O)N3CCCC3)c2)c1,1,-15,6,0,0,1
CCN(CC(=O)Nc1c(F)cccc1F)C(=O)c1ccc(-n2cncn2)c([N+](=O)[O-])c1,0,35*,-6,4,1,0
CCCCCCc1nc2ccccc2c(=O)n1N,11,8,-11,-1,-12,10
Cc1cc([N+](=O)[O-])nn1CC(=O)Nc1ccccn1,1,-2,25*,-3,-1,8
SMILES,M4 ag,M4 antag,M4 PAM,M5 ag,CHRM5 PAM,M5 antag
Cc1ccc(Nc2nc(N)nc(CSC(=S)N3CCOCC3)n2)cc1,0,-5,-2,0,0,0
COc1cc(NC(=O)CNC(=O)Cn2cnc3sc(C)c(C)c3c2=O)cc(OC)c1OC,0,-13,7,0,2,-3
CN(C)c1ccc(CN2CCC(C(=O)NC(c3ccc(F)cc3)c3ccc4ccccc4n3)CC2)cc1 (stereo not given),8,8,-7,-2,-18,36*
Cc1cccc(-c2c3c(nc4c2c(=O)n(C)c(=O)n4C)-c2ccccc2C3O)c1 (stereo not given),1,-8,-3,2,8,-7
COc1ccc(C(=O)/C=C/C(=O)N(CC(=O)NC2CCCCC2)Cc2cccs2)c(O)c1,16,34*,-18,11,-4,19
CC1(c2nnc(-c3cccc(Cl)c3)o2)CC(c2ccccc2)=NO1 (stereo not given),2,0,3,-3,4,11
COCCNC(=O)C(c1ccc(F)cc1)N(C(=O)CCC(=O)Nc1ccccn1)c1ccc(C)cc1 (stereo not given),16,23,30*,1,13,29*
CC(=O)COc1cccc2ccc(/C=C/c3ccc(Br)s3)nc12,6,-24,-4,8,23*,-10
CCOC(=O)N1CCN(C(=O)c2ccc3c(c2)NC(=O)C(N2CCOCC2)S3)CC1 (stereo not given),2,-16,12,-2,19*,2
COc1ccc(CNC(=O)CN(Cc2ccccc2F)C(=O)c2csnn2)cc1,6,-11,1,-1,0,4
Cc1ccc(O)c(C(=O)c2cnc(/N=C(\N)N(C)C)nc2)c1,2,38*,-21,-8,-1,-6
Nc1[nH]n2c(=O)cc(-c3ccccc3)nc2c1N=Nc1ccc(S(N)(=O)=O)cc1,1,-2,18,10,19*,13
Cn1ncc(Cl)c1C(=O)N1CCN(c2ccc(Cl)c(Cl)c2)CC1,16,-8,0,2,-15,29*
CCOc1cc(C)c(S(=O)(=O)Nc2ccc3cn[nH]c3c2)cc1C,14,17,-2,9,-16,30*
COc1ccccc1N1C(=O)c2cccc3c(N(C)CCO)ccc(c23)C1=O,9,2,-3,24*,-3,8

# Source: PubChem (The Scripps Research Institute Molecular Screening Center)
